The test system of data set [1] is Cryptococcus neoformans. The data set is described as follows: Antimicrobial activity against Cryptococcus neoformans L1 after 48 hrs by broth microdilution method. The class given is functional. The following applies: L1, 48 h. In outline:
(§1)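 Fungi grown on Sabouraud agar at 30 °C for 48 h, suspended in PBS, turbidity read at 600 nm and adjusted in RPMI-1640. Twofold serial dilutions made in RPMI-1640, inoculum ~5 × 10⁴ cells/mL, incubated 30 °C for 48 h. MIC is the lowest concentration giving complete inhibition of visible growth, following NCCLS broth microdilution guidelines.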
A general note: Broth dilution looks for growth in wells or tubes with falling amounts of substance.

Data set [2] deals with Staphylococcus aureus. The data set is described as follows: Antimicrobial activity against Staphylococcus aureus ATCC 25923 after 18 hrs by broth microdilution method. The following applies: ATCC 25923, 18 h. The class given is functional. In outline:
(§2)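 Strains grown at 37 °C in Mueller–Hinton broth and tested in logarithmic phase. Twofold serial dilutions made in MH broth, inoculum ~2.5 × 10⁵ cells/mL, incubated overnight (18 h) at 37 °C. MIC is the lowest concentration giving complete inhibition of visible growth, following NCCLS broth microdilution guidelines.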

For data set [3], the system named is Escherichia coli. Briefly: Antimicrobial activity against Escherichia coli ATCC 25922 after 18 hrs by broth microdilution method. It counts as functional. The following applies: ATCC 25922, 18 h. In outline:
as §2

Data set [4] relates to Candida albicans. The data set is described as follows: Antimicrobial activity against Candida albicans L21 after 48 hrs by broth microdilution method. It counts as functional. The following applies: L21, 48 h. The gist of the method: as §1
Another data set relates to Debaryomyces hansenii. Briefly: Antimicrobial activity against Candida famata SA550 after 48 hrs by broth microdilution method. It counts as functional. The following applies: SA550, 48 h. The gist of the method:
as §1

The next data set has as its system Salmonella typhimurium. Briefly: Antimicrobial activity against Salmonella Typhimurium ATCC 14028 after 18 hrs by broth microdilution method. As to conditions: Salmonella enterica, ATCC 14028, 18 h. The class given is functional, Salmonella enterica subsp. enterica serovar Typhimurium. In outline:
as §2

For data set [5], the system named is Cryptococcus neoformans. The data set is described as follows: Antimicrobial activity against Cryptococcus neoformans ATCC 90112 after 48 hrs by broth microdilution method. The class given is functional. As to conditions: ATCC 90112, 48 h. The gist of the method:
as §1

The nature of data set [6]: Toxicity in human RBCs assessed as induction of hemolysis at 100 uM relative to untreated control. The class given is cell-based. As to conditions: erythrocyte. The gist of the method: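 Erythrocytes taken from fresh human blood anticoagulated with citrate-dextrose. A 0.5% (v/v) suspension in 10 mM phosphate buffer pH 7.4 with 139 mM NaCl was incubated with 100 µM cyclopeptoid for 60 min at 37 °C. Reaction stopped with cold buffer, centrifuged at 10,000g for 1 min, and the supernatant collected.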

Data set [7] relates to Candida albicans. The data set is described as follows: Antimicrobial activity against Candida albicans ATCC 90029 after 48 hrs by broth microdilution method. The class given is functional. The following applies: ATCC 90029, 48 h. The gist of the method:
as §1

Data set [8] deals with Candida albicans. Briefly: Membrane permeabilizing effect in Candida albicans ATCC 90029 assessed as propidium iodide uptake at 100 uM after 120 mins by flow cytometry. The class given is functional, organism-based. The gist of the method: (§3)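 Candida subcultured on Sabouraud agar, diluted in RPMI-1640 to 1 × 10⁵ cells/mL and incubated with peptoid at 30 °C for various times. Propidium iodide (final 10 µg/mL) added, 4 min at 30 °C, then flow cytometry with ≥10,000 events. Read-out is % PI-positive cells, background (no peptoid) subtracted; triplicates, mean ± SD.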
On the technique in general: Flow cytometry measures light scatter and fluorescence of single cells or particles in a stream.

In data set [9] the test system is Candida albicans. Briefly: Membrane permeabilizing effect in Candida albicans ATCC 90029 assessed as propidium iodide uptake at 100 uM after 120 to 240 mins by flow cytometry. It counts as functional. In outline: as §3
Data set [10] concerns Candida albicans. The data set is described as follows: Membrane permeabilizing effect in Candida albicans ATCC 90029 assessed as propidium iodide uptake at 250 uM after 30 to 240 mins by flow cytometry. The class given is functional, organism-based. The gist of the method: as §3
In data set [11] the test system is Escherichia coli. The data set is described as follows: Membrane permeabilizing effect in Escherichia coli ATCC 25922 assessed as propidium iodide uptake at 250 uM after 180 mins by flow cytometry. The class given is functional, organism-based. In outline: (§4)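 Log-phase bacteria at 1 × 10⁶ cells/mL in MH broth incubated with peptoid at 37 °C for various times. Propidium iodide (final 10 µg/mL) added, 4 min at 37 °C, then flow cytometry with ≥10,000 events. Read-out is % PI-positive cells, background (no peptoid) subtracted; triplicates, mean ± SD.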

The subject of data set [12] is Staphylococcus aureus. Briefly: Membrane permeabilizing effect in Staphylococcus aureus ATCC 25923 assessed as propidium iodide uptake at 250 uM after 60 mins by flow cytometry. It counts as functional. The gist of the method: as §4
The nature of data set [13]: Toxicity in human RBCs assessed as induction of hemolysis at 20 uM relative to untreated control. The class given is cell-based, Erythrocyte. The following applies: red blood cells (RBCs).

Values after ≈ are worked out from the molar mass of the structure shown. Active and inactive are the calls of the source. The calls are words filed in the database; no cut-off is given here. Square brackets hold non-standard residues; d marks the D form. Peptide text beside a SMILES is read from it. Nphe = O=C(O)CNCc1ccccc1; Nlys = NCCCCNCC(=O)O

As to `NCCCCN1CC(=O)N(CCCCN)CC(=O)N(CCCCN)CC(=O)N(CCCCN)CC(=O)N(CCCCN)CC(=O)N(CCCCN)CC1=O.O=C(O)C(F)(F)F.O=C(O)C(F)(F)F.O=C(O)C(F)(F)F.O=C(O)C(F)(F)F.O=C(O)C(F)(F)F.O=C(O)C(F)(F)F`, the MIC (commonly the least concentration at which growth counts as inhibited) in the data set on Cryptococcus neoformans [1] was > 1000 µM; in the data set with Staphylococcus aureus [2], > 1000 µM; against Escherichia coli [3], > 1000 µM; against Candida albicans [4] it was 5 µM; against Debaryomyces hansenii, 5 µM; in the data set on Salmonella typhimurium, > 1000 µM. Further, the MIC against Cryptococcus neoformans [5] was > 1000 µM; with Candida albicans [7] it was 10 µM. Further, in [6], the Activity result is listed as “Non-toxic”.

For the molecule `NCCCCN1CC(=O)N(Cc2ccccc2)CC(=O)N(CCCCN)CC(=O)N(CCCCN)CC(=O)N(Cc2ccccc2)CC(=O)N(CCCCN)CC1=O.O=C(O)C(F)(F)F.O=C(O)C(F)(F)F.O=C(O)C(F)(F)F.O=C(O)C(F)(F)F` (cyclo([Nlys][Nlys][Nphe][Nlys][Nlys][Nphe])), the MIC against Cryptococcus neoformans [1] was 99 µM; against Staphylococcus aureus [2], > 1000 µM; against Escherichia coli [3], 786 µM; against Candida albicans [4] it was 12 µM; with Debaryomyces hansenii, 12 µM; against Salmonella typhimurium, > 1000 µM. Besides, the values for the MIC against Cryptococcus neoformans [5] and with Candida albicans [7] were 47 µM and 12 µM, respectively. Besides, the outcome in the data set on Candida albicans [8] was Active. Besides, the Activity in the data set with Candida albicans [9] is given as 50%; in data set [6], “Non-toxic”.

For `NCCCCN(CC(=O)O)C(=O)CN(CCCCN)C(=O)CN(Cc1ccccc1)C(=O)CN(CCCCN)C(=O)CN(CCCCN)C(=O)CNCc1ccccc1`, the MIC in the data set on Cryptococcus neoformans [1], in the data set on Staphylococcus aureus [2], against Escherichia coli [3], against Candida albicans [4], in the data set on Debaryomyces hansenii and against Salmonella typhimurium was > 1000 µM each time. Besides, the MIC in the data set with Cryptococcus neoformans [5] and in the data set with Candida albicans [7] was > 1000 µM throughout.

As to `NCCCCN1CC(=O)N(CCOCc2ccccc2)CC(=O)N(CCCCN)CC(=O)N(CCOCc2ccccc2)CC(=O)N(CCCCN)CC(=O)N(CCOCc2ccccc2)CC1=O.O=C(O)C(F)(F)F.O=C(O)C(F)(F)F.O=C(O)C(F)(F)F`, the MIC is 92 µM in the data set on Cryptococcus neoformans [1]; 383 µM in the data set on Staphylococcus aureus [2]; 383 µM in the data set with Escherichia coli [3]; 184 µM against Candida albicans [4]; > 766 µM in the data set on Salmonella typhimurium; 184 µM with Cryptococcus neoformans [5]. Also, the MIC against Candida albicans [7] is 184 µM. Further, the outcome in the data set with Candida albicans [10] and in the data set on Escherichia coli [11] was inactive. The Activity in the data set with Staphylococcus aureus [12] is recorded as >40%.

Turning to `O=C1CN(Cc2ccccc2)C(=O)CN(Cc2ccccc2)C(=O)CN(Cc2ccccc2)C(=O)CN(Cc2ccccc2)C(=O)CN(Cc2ccccc2)C(=O)CN1Cc1ccccc1`, the MIC against Cryptococcus neoformans [1], in the data set with Staphylococcus aureus [2], with Escherichia coli [3], in the data set on Candida albicans [4], in the data set with Salmonella typhimurium and with Cryptococcus neoformans [5] was > 1000 µM each time. Moreover, the MIC with Candida albicans [7] is > 1000 µM.

As for `NCCCCN1CC(=O)N(CCOCc2ccccc2)CC(=O)N(CCOCc2ccccc2)CC(=O)N(CCCCN)CC(=O)N(CCOCc2ccccc2)CC(=O)N(CCOCc2ccccc2)CC1=O`, the MIC was 98 µM (≈ 100 µg/mL) in the data set with Cryptococcus neoformans [1]; 392 µM (≈ 400 µg/mL) against Staphylococcus aureus [2]; 392 µM (≈ 400 µg/mL) with Escherichia coli [3]; 196 µM (≈ 200 µg/mL) with Candida albicans [4]; > 792 µM against Salmonella typhimurium; 196 µM (≈ 200 µg/mL) in the data set on Cryptococcus neoformans [5]. For the same molecule, in the data set with Candida albicans [7], the lowest concentration to inhibit growth (MIC) was 196 µM (≈ 200 µg/mL).

Take `NCCCCN(CC(=O)N(CC(=O)N(CC(=O)N(CCCCN)CC(=O)N(CC(=O)O)Cc1ccccc1)Cc1ccccc1)Cc1ccccc1)C(=O)CNCc1ccccc1` (H-[Nphe][Nlys][Nphe][Nphe][Nlys][Nphe]-OH): the MIC is 788 µM (≈ 680 µg/mL) against Cryptococcus neoformans [1]; > 1000 µM against Staphylococcus aureus [2]; > 1000 µM against Escherichia coli [3]; > 1000 µM against Candida albicans [4]; > 1000 µM in the data set with Salmonella typhimurium; > 1000 µM with Cryptococcus neoformans [5]. For the same molecule, in the data set on Candida albicans [7], the MIC was > 1000 µM.

For `NCCCCNCC(=O)N(CCCCN)CC(=O)N(CCCCN)CC(=O)N(CCCCN)CC(=O)N(CCCCN)CC(=O)N(CCCCN)CC(=O)O`, the MIC against Cryptococcus neoformans [1] is > 1000 µM; in the data set on Staphylococcus aureus [2], > 1000 µM; against Escherichia coli [3], > 1000 µM; in the data set on Candida albicans [4], 500 µM (≈ 394 µg/mL); against Debaryomyces hansenii, > 1000 µM; in the data set on Salmonella typhimurium it was > 1000 µM. Moreover, the MIC with Cryptococcus neoformans [5] and in the data set on Candida albicans [7] was > 1000 µM throughout.

As to `NCCCCN1CC(=O)N(Cc2ccccc2)CC(=O)N(Cc2ccccc2)CC(=O)N(CCCCN)CC(=O)N(Cc2ccccc2)CC(=O)N(Cc2ccccc2)CC1=O` (cyclo([Nlys][Nphe][Nphe][Nlys][Nphe][Nphe])), the MIC against Cryptococcus neoformans [1] was found to be 116 µM (≈ 98 µg/mL); in the data set on Staphylococcus aureus [2], 465 µM (≈ 393 µg/mL); in the data set with Escherichia coli [3] it was 465 µM (≈ 393 µg/mL); against Candida albicans [4] it was 232 µM (≈ 196 µg/mL); in the data set with Salmonella typhimurium it was 465 µM (≈ 393 µg/mL); in the data set on Cryptococcus neoformans [5], 232 µM (≈ 196 µg/mL). For the same molecule, the lowest concentration to inhibit growth in the data set with Candida albicans [7] (MIC) was 465 µM (≈ 393 µg/mL).

As for `NCCCCN(CC(=O)N(CCOCc1ccccc1)CC(=O)N(CCOCc1ccccc1)CC(=O)N(CCCCN)CC(=O)N(CCOCc1ccccc1)CC(=O)O)C(=O)CNCCOCc1ccccc1`, the MIC against Cryptococcus neoformans [1] is 90 µM (≈ 93.5 µg/mL); against Staphylococcus aureus [2], > 720 µM; with Escherichia coli [3] it was 360 µM (≈ 374 µg/mL); with Candida albicans [4], 360 µM (≈ 374 µg/mL); in the data set with Salmonella typhimurium, 720 µM (≈ 748 µg/mL); against Cryptococcus neoformans [5], 180 µM (≈ 187 µg/mL). This molecule also returned an MIC in the data set with Candida albicans [7] of 360 µM (≈ 374 µg/mL).

As to `CC[C@H](C)[C@H](NC(=O)CN)C(=O)NCC(=O)N[C@@H](C)C(=O)N[C@H](C(=O)N[C@@H](CC(C)C)C(=O)N[C@@H](CCCCN)C(=O)N[C@H](C(=O)N[C@@H](CC(C)C)C(=O)N[C@H](C(=O)N[C@H](C(=O)NCC(=O)N[C@@H](CC(C)C)C(=O)N1CCC[C@H]1C(=O)N[C@@H](C)C(=O)N[C@@H](CC(C)C)C(=O)N[C@H](C(=O)N[C@@H](CO)C(=O)N[C@@H](Cc1c[nH]c2ccccc12)C(=O)N[C@H](C(=O)N[C@@H](CCCCN)C(=O)N[C@@H](CCCNC(=N)N)C(=O)N[C@@H](CCCCN)C(=O)N[C@@H](CCCNC(=N)N)C(=O)N[C@@H](CCC(N)=O)C(=O)N[C@@H](CCC(N)=O)C(N)=O)[C@@H](C)CC)[C@@H](C)CC)[C@@H](C)O)[C@@H](C)O)C(C)C)C(C)C` [MELITTIN], the hemolysis at 20 µM in data set [13] is > 90%.

With `O=C1CN(CCOCc2ccccc2)C(=O)CN(CCOCc2ccccc2)C(=O)CN(CCOCc2ccccc2)C(=O)CN(CCOCc2ccccc2)C(=O)CN(CCOCc2ccccc2)C(=O)CN1CCOCc1ccccc1`, the MIC against Cryptococcus neoformans [1], in the data set with Staphylococcus aureus [2], against Escherichia coli [3], against Candida albicans [4], in the data set with Salmonella typhimurium and in the data set with Cryptococcus neoformans [5] was > 1000 µM throughout. Besides, the MIC in the data set with Candida albicans [7] is > 1000 µM.

The values above are taken from ChEMBL document CHEMBL1157592, “Design, synthesis and antimicrobial properties of non-hemolytic cationic alpha-cyclopeptoids” (Bioorg Med Chem, 2010).
